The source made the active and inactive calls. No cut-off for these calls is given here.
Columns and labels:
[1] = Cytotoxicity against human MKN45 cells by MTT assay; format: functional, cell-based; conditions: MKN-45
[2] = test system: HCT-116; assay: Induction of apoptosis in human HCT116 cells assessed as accumulation at sub-G1 phase at 1 uM by propidium iodide staining-based flow cytometric analysis; format: functional, cell-based; conditions: TDE = time-dependent effect
In short: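 HCT116 cells exposed to 1 μM compound for varying time intervals; sub-G1 population quantified by flow cytometry.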

[3] = test system: HCT-116; assay: Induction of apoptosis in human HCT116 cells assessed as caspase-3 activation after 24 hrs by Western blotting analysis; format: functional, cell-based
In short: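 HCT116 cells treated with indicated concentrations for 24 h; lysates probed by Western blot for caspase 3 and PARP cleavage.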

[4] = test system: HCT-116; assay: Induction of apoptosis in human HCT116 cells assessed as PARP cleavage at 3 uM after 24 hrs by Western blotting analysis in presence of Z-VAD-FMK; format: functional, cell-based
In short: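 HCT116 cells treated 24 h with 3 μM compound with or without 20 μM z-VAD-fmk pan-caspase inhibitor; caspase 3 and PARP assessed by Western blot.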

[5] = biological target: Histone deacetylase 2 (Homo sapiens, UniProt Q92769)
Histone deacetylase 2, sequence (Q92769 whole entry): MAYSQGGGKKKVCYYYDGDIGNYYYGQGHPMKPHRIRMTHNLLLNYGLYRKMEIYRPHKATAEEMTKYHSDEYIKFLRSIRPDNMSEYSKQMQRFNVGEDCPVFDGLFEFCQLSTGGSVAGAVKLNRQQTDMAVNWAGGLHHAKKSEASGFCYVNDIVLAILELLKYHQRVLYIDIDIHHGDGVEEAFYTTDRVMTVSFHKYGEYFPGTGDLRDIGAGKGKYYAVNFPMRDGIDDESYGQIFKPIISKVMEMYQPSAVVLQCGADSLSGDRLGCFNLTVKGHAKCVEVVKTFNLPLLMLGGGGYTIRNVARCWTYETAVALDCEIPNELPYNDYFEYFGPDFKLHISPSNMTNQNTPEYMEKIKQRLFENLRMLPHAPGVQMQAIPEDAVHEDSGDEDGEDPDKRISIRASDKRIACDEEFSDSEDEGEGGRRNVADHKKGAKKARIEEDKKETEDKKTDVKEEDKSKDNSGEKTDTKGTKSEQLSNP

[6] = biological target: T1, Histone deacetylase 7 (Homo sapiens, UniProt Q8WUI4); assay: Inhibition of HDAC7 (unknown origin) by fluorescence assay
T1 sequence (Q8WUI4 whole entry): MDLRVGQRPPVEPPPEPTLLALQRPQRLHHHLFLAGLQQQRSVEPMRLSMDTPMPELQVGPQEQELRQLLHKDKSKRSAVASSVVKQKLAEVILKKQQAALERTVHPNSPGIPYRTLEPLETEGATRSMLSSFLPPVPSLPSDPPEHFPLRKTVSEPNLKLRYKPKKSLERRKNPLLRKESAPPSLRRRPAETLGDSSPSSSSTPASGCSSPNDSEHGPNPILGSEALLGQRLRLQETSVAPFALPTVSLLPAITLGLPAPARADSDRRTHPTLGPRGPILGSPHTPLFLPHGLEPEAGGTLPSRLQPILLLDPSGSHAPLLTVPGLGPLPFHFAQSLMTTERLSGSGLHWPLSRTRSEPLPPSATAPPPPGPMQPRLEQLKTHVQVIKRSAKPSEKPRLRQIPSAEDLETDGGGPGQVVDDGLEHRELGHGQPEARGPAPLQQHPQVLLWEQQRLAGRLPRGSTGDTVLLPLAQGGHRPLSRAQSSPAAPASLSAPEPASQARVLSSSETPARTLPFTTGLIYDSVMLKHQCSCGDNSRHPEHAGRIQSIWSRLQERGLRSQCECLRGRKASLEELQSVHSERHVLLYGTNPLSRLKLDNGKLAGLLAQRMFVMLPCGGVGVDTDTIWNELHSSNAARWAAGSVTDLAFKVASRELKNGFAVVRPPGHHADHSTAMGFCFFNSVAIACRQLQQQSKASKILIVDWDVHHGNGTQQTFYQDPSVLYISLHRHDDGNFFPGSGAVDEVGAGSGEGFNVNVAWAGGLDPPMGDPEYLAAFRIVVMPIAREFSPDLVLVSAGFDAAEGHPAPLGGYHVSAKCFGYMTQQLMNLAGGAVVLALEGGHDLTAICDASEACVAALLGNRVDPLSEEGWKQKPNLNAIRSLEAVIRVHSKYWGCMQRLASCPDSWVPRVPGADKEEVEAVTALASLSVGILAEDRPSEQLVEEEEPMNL
In short: (§1)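 Run by a contract testing lab. Compounds were dissolved in DMSO and tested in 10-dose IC50 mode, using 3-fold serial dilution starting at 10 μM. IC50 was taken from the dose series.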

[7] = biological target: T2, Polyamine deacetylase HDAC10 (Homo sapiens, UniProt Q969S8); assay: Inhibition of HDAC10 (unknown origin) by fluorescence assay; in short: as §1
T2 sequence (Q969S8 whole entry): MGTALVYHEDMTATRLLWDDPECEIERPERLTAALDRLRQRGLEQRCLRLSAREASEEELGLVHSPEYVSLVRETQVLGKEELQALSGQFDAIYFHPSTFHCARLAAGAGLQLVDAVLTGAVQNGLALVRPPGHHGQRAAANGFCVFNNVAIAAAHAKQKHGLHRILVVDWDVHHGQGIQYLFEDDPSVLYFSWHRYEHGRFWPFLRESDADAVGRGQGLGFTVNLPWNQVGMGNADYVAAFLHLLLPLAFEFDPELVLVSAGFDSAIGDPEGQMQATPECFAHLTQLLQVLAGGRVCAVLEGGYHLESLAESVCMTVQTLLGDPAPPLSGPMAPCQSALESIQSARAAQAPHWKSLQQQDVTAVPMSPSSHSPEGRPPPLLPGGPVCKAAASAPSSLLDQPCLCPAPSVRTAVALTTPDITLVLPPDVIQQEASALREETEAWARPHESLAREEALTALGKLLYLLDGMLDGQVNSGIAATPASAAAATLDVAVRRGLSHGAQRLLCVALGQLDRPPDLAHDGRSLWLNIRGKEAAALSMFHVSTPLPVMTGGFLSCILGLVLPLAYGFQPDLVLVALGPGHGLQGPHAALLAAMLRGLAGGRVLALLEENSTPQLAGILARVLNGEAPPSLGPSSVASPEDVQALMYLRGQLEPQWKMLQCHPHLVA

[8] = test system: HCT-116; assay: Antitumor activity against human HCT116 cells xenografted in nude athymic mouse assessed as tumor growth inhibition at 25 mg/kg/day, po after 2 to 16 days relative to control; format: functional; conditions: read-out: TGI
[9] = AUC (0 to infinity) in ICR mouse at 2 mg/kg, iv by LC-MS/MS analysis; format: ADME, organism-based; design: time infinity, dose 2 mg/kg, route intravenous; conditions: plasma
[10] = Tmax in ICR mouse at 10 mg/kg, po by LC-MS/MS analysis; format: ADME, organism-based; design: dose 10 mg/kg, route oral; conditions: in vivo
[11] = biological target: Histone deacetylase; assay: Inhibition of HDAC in human HeLa cell nuclear extract using Boc-Lys(Ac)-AMC as substrate after 30 mins by fluorimetric analysis; format: protein assay
[12] = test system: A549; assay: Cytotoxicity against human A549 cells by MTT assay; format: functional, cell-based

IC50 [5]: 1160 nM
IC50 [6]: 4110 nM
IC50 [7]: 4130 nM
AUC(0-inf) [9]: 289 ng·h/mL
Tmax [10]: 18 min
IC50 [11]: 100 nM
SMILES: O=C(/C=C/c1cccc(S(=O)(=O)n2ccc3cccnc32)c1)NO
IC50 [1]: 2510 nM
Activity [2]: tde
Activity [3]: Dose-dependent effect
Activity [4]: inactive
inhibition in vivo at 25 mg/kg/day [8]: 55.8%
IC50 [12]: 1330 nM

— ChEMBL document CHEMBL3259569 (J Med Chem, 2014)
